Converted amounts (≈) assume the structure as drawn. The source made the active and inactive calls. The rule behind the calls is not given here. Where a SMILES comes first, the peptide text is derived from it.
What was measured:
[1] = system: Salmonella enterica subsp. enterica; assay: Antibacterial activity against wild type Salmonella enterica serovar Typhimurium ATCC 14028 after 16 hrs by modified twofold broth microdilution method; type: functional, Salmonella enterica subsp. enterica serovar Typhimurium; settings: ATCC 14028, 16 h
How it was run: (§1)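 Broth microdilution MBC assay: 5 × 10^5 bacteria/ml in LB with a linear gradient of peptide concentrations. Peptide dilutions were made fresh in 0.2% BSA, 0.01% acetic acid and added after the inoculum. Plates were incubated at 37°C for 16 h, then spotted onto LB agar. MBC was the lowest concentration with no growth, averaged over at least three trials.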

[2] = system: Salmonella enterica subsp. enterica; assay: Antibacterial activity against bacterial sensory kinase PhoQ deficient Salmonella enterica serovar Typhimurium CS009 after 16 hrs by modified twofold broth microdilution method; type: functional, Salmonella enterica subsp. enterica serovar Typhimurium; settings: CS009, 16 h; how it was run: as §1
[3] = system: Salmonella enterica subsp. enterica; assay: Antibacterial activity against bacterial sensory kinase PhoP deficient Salmonella enterica serovar Typhimurium CS053 after 16 hrs by modified twofold broth microdilution method; type: functional, Salmonella enterica subsp. enterica serovar Typhimurium; settings: CS053, 16 h; how it was run: as §1
[4] = system: Salmonella enterica subsp. enterica; assay: Antibacterial activity against bacterial sensory kinase PhoQ deficient Salmonella enterica serovar Typhimurium expressing PhoPQ operon after 16 hrs by modified twofold broth microdilution method; type: functional, Salmonella enterica subsp. enterica serovar Typhimurium; how it was run: as §1
[5] = system: Salmonella enterica subsp. enterica; assay: (§2) Antibacterial activity against wild type Salmonella enterica serovar Typhimurium ATCC 14028 preincubated till 4 hrs at dosing schedule of 1 ug/ml at time zero, 1 ug/ml at 1st hr, 2 ug/ml at 2nd hr and final 4 ug/ml at 3rd hr assessed as increase in minimum bactericidal concentration measured after 16 hrs by modified twofold broth microdilution method in presence of 1 mM Mg2+ relative to naive unadapted bacteria; type: functional, Salmonella enterica subsp. enterica serovar Typhimurium
[6] = system: Salmonella enterica subsp. enterica; assay: Antibacterial activity against bacterial sensory kinase PhoQ deficient Salmonella enterica serovar Typhimurium CS009 assessed as direct antimicrobial activity after 16 hrs by modified twofold broth microdilution method; type: functional, Salmonella enterica subsp. enterica serovar Typhimurium; how it was run: as §1
[7] = system: Salmonella enterica subsp. enterica; assay: Antibacterial activity against bacterial sensory kinase PhoQ deficient Salmonella enterica serovar Typhimurium CS009 assessed as PhoQ-activating potential after 16 hrs by modified twofold broth microdilution method relative to wild type Salmonella enterica serovar Typhimurium ATCC 14028; type: functional, Salmonella enterica subsp. enterica serovar Typhimurium
How it was run: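 PAP was calculated as MBC against wild-type ATCC 14028 minus MBC against PhoQ mutant CS009. Both MBCs came from the broth microdilution assay: 5 × 10^5 bacteria/ml in LB, 37°C for 16 h, spotting onto LB agar, no-growth endpoint, averaged over at least three trials.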

[8] = target: T1, Virulence sensor histidine kinase PhoQ (Salmonella typhimurium (strain LT2 / SGSC1412 / ATCC 700720)) (UniProt P0DM80); assay: Activation of PhoQ in Salmonella enterica serovar Typhimurium CS102 expressing PhoN fusion protein assessed as initiation of acid phosphatase reporter enzyme expression at 1 ug/ml in presence of 1 mM magnesium; settings: Salmonella enterica subsp. enterica serovar Typhimurium
T1 sequence (whole entry): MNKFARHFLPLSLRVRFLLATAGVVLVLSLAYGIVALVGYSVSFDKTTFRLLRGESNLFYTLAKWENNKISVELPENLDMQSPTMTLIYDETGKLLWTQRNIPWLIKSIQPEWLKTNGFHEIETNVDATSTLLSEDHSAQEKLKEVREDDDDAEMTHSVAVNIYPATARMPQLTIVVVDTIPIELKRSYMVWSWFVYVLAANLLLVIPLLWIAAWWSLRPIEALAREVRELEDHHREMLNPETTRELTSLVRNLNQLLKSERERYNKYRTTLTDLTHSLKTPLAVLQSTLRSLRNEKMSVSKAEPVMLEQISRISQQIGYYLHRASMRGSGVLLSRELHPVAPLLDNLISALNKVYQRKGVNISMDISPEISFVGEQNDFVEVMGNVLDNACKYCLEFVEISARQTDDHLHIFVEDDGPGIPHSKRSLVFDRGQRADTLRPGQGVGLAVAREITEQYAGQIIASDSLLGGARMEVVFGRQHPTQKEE
How it was run: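 PhoPQ reporter strain CS102 (PhoQ-regulated acid phosphatase PhoN fusion) incubated in LB with peptide at 1 μg/ml plus 1 mM magnesium; acid phosphatase activity measured. Reference conditions were 50 μM MgCl2 (activating) and 5 mM MgCl2 (repressive). Mean of three replicate experiments.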

[9] = system: Salmonella enterica subsp. enterica; assay: Antibacterial activity against bacterial sensory kinase PhoP deficient Salmonella enterica serovar Typhimurium CS053 assessed as direct antimicrobial activity after 16 hrs by modified twofold broth microdilution method; type: functional, organism-based; how it was run: as §1
[10] = system: Salmonella enterica subsp. enterica; assay: Antibacterial activity against wild type Salmonella enterica serovar Typhimurium ATCC 14028 assessed as direct antimicrobial activity after 16 hrs by modified twofold broth microdilution method; type: functional, organism-based
[11] = system: Salmonella enterica subsp. enterica; assay: as §2, with “hr” for “hr assessed as increase in minimum bactericidal concentration”, “Mg2+” for “Mg2+ relative to naive unadapted bacteria”; type: functional, organism-based
[12] = system: Salmonella enterica subsp. enterica; assay: Antibacterial activity against bacterial sensory kinase PhoQ deficient Salmonella enterica serovar Typhimurium CS009 by modified twofold broth microdilution method; type: functional, Salmonella enterica subsp. enterica serovar Typhimurium
[13] = system: Salmonella enterica subsp. enterica; assay: Antibacterial activity against wild type Salmonella enterica serovar Typhimurium ATCC 14028 by modified twofold broth microdilution method; type: functional, Salmonella enterica subsp. enterica serovar Typhimurium

Compound | MBC [1] [µg/mL] | MBC [2] [µg/mL] | MBC [3] [µg/mL] | MBC [4] [µg/mL] | fold change (FC) [5] | Activity [6] [µg/mL] | Activity [7] [µg/mL] | Activity [8] | Activity [9] | Activity [10] | Activity [11] | MIC [12] [µg/mL] | MIC [13] [µg/mL]
CC(C)C[C@H](NC(=O)[C@H](CCCCN)NC(=O)[C@H](CCC(N)=O)NC(=O)[C@H](CC(N)=O)NC(=O)[C@H](CC(C)C)NC(=O)[C@H](CC(=O)O)NC(=O)[C@H](CCC(=O)O)NC(=O)[C@@H]1CCCN1C(=O)[C@@H](NC(=O)[C@H](C)NC(=O)CN)[C@@H](C)O)C(=O)N[C@@H](CO)C(N)=O (H-GATPEDLNQKLS-NH2) | > 500 | > 500 | > 500 | > 500 | – | – | – | – | – | – | – | – | –
CC[C@H](C)[C@H](NC(=O)[C@H](CCCCN)NC(=O)[C@@H](NC(=O)[C@@H](NC(=O)[C@H](CCCNC(=N)N)NC(=O)[C@H](C)NC(=O)[C@H](CC(C)C)NC(=O)[C@@H](N)CCCNC(=N)N)[C@@H](C)CC)C(C)C)C(=O)N[C@@H](CCCNC(=N)N)C(=O)N[C@H](C(=O)N[C@@H](C)C(=O)N[C@@H](CCCNC(=N)N)C(N)=O)C(C)C (H-RLARIVKIRVAR-NH2) | 68.8 (≈ 47.5 µM) | 13.1 (≈ 9.04 µM) | 13.3 (≈ 9.17 µM) | 69 (≈ 47.6 µM) | <=10 | 13.1 | 55.7 | Active | – | – | – | – | –
CC[C@H](C)[C@H](NC(=O)[C@H](CCCNC(=N)N)NC(=O)[C@H](C)NC(=O)[C@H](CC(C)C)NC(=O)[C@@H](N)CCCNC(=N)N)C(=O)N[C@H](C(=O)N1CCC[C@H]1C(=O)N[C@H](C(=O)N[C@@H](CCCNC(=N)N)C(=O)N[C@H](C(=O)N[C@@H](C)C(=O)N[C@@H](CCCNC(=N)N)C(N)=O)C(C)C)[C@@H](C)CC)C(C)C (H-RLARIVPIRVAR-NH2) | > 500 | 46.7 (≈ 32.9 µM) | 45.4 (≈ 32 µM) | > 500 | – | 46.7 | – | Active | inactive | inactive | – | – | –
CC[C@H](C)[C@H](NC(=O)[C@H](CCCNC(=N)N)NC(=O)[C@H](C)NC(=O)[C@H](CC(C)C)NC(=O)[C@@H](N)CCCNC(=N)N)C(=O)N[C@H](C(=O)N[C@H](C(=O)N[C@H](C(=O)N[C@@H](CCCNC(=N)N)C(=O)N[C@H](C(=O)N[C@@H](C)C(=O)NCC(N)=O)C(C)C)[C@@H](C)CC)C(C)C)C(C)C (H-RLARIVVIRVAG-NH2) | 31.4 (≈ 23.8 µM) | 8.6 (≈ 6.51 µM) | 10.1 (≈ 7.64 µM) | 34 (≈ 25.7 µM) | – | 8.6 | 22.8 | Active | – | – | – | – | –
CC[C@H](C)[C@H](NC(=O)[C@H](CCCNC(=N)N)NC(=O)[C@H](C)NC(=O)[C@H](CC(C)C)NC(=O)[C@@H](N)CCCNC(=N)N)C(=O)N[C@H](C(=O)N[C@H](C(=O)N[C@H](C(=O)N[C@@H](CCCNC(=N)N)C(=O)N[C@H](C(=O)N[C@@H](C)C(=O)N[C@@H](CCCNC(=N)N)C(N)=O)C(C)C)[C@@H](C)CC)C(C)C)C(C)C (H-RLARIVVIRVAR-NH2) | 32.8 (≈ 23.1 µM) | 6.2 (≈ 4.36 µM) | 6.5 (≈ 4.57 µM) | 42.5 (≈ 29.9 µM) | – | 6.2 | – | Active | – | – | – | – | –
CC[C@H](C)[C@H](NC(=O)[C@H](CCCNC(=N)N)NC(=O)[C@H](CCCNC(=N)N)NC(=O)[C@H](CC(C)C)NC(=O)[C@@H](N)CCCNC(=N)N)C(=O)N[C@H](C(=O)N[C@H](C(=O)N[C@H](C(=O)N[C@@H](CCCNC(=N)N)C(=O)N[C@H](C(=O)N[C@@H](C)C(=O)N[C@@H](CCCNC(=N)N)C(N)=O)C(C)C)[C@@H](C)CC)C(C)C)C(C)C (H-RLRRIVVIRVAR-NH2) | 11.5 (≈ 7.64 µM) | 4.2 (≈ 2.79 µM) | 3.8 (≈ 2.52 µM) | 30 (≈ 19.9 µM) | – | 4.2 | 7.3 | inactive | – | – | Active | – | –
CC[C@H](C)[C@H](NC(=O)[C@H](CCCNC(=N)N)NC(=O)[C@H](Cc1c[nH]c2ccccc12)NC(=O)[C@H](CCCNC(=N)N)NC(=O)[C@@H](N)CCCNC(=N)N)C(=O)N[C@H](C(=O)N[C@H](C(=O)N[C@H](C(=O)N[C@@H](CCCNC(=N)N)C(=O)N[C@H](C(=O)N[C@@H](CCCNC(=N)N)C(=O)N[C@@H](CCCNC(=N)N)C(N)=O)C(C)C)[C@@H](C)CC)C(C)C)C(C)C (H-RRWRIVVIRVRR-NH2) | 10 (≈ 6.01 µM) | 5.7 (≈ 3.43 µM) | 6.4 (≈ 3.85 µM) | 19 (≈ 11.4 µM) | – | 5.7 | 34.3 | inactive | – | – | – | – | –
CC1(C)S[C@@H]2[C@H](NC(=O)[C@H](N)c3ccccc3)C(=O)N2[C@H]1C(=O)O [AMPICILLIN] | – | – | – | – | – | – | – | – | – | – | – | 8 (≈ 22.9 µM) | 10 (≈ 28.6 µM)
CC1(C)S[C@@H]2[C@H](NC(=O)C(C(=O)O)c3ccccc3)C(=O)N2[C@H]1C(=O)O (stereo not given in full) [CARBENICILLIN] | – | – | – | – | – | – | – | – | – | – | – | 8 (≈ 21.1 µM) | 10 (≈ 26.4 µM)
CCn1cc(C(=O)O)c(=O)c2ccc(C)nc21 [NALIDIXIC ACID] | – | – | – | – | – | – | – | – | – | – | – | 3 (≈ 12.9 µM) | 3 (≈ 12.9 µM)
CN(C)[C@@H]1C(O)=C(C(N)=O)C(=O)[C@@]2(O)C(O)=C3C(=O)c4c(O)cccc4[C@@](C)(O)[C@H]3C[C@@H]12 [TETRACYCLINE] | – | – | – | – | – | – | – | – | – | – | – | 3 (≈ 6.75 µM) | 3 (≈ 6.75 µM)
COc1cc(Cc2cnc(N)nc2N)cc(OC)c1OC [TRIMETHOPRIM] | – | – | – | – | – | – | – | – | – | – | – | 1 (≈ 3.44 µM) | 1 (≈ 3.44 µM)
GENTAMICIN | – | – | – | – | – | – | – | – | – | – | – | 16 | 16

Source: ChEMBL document CHEMBL1151446, “The PhoQ-activating potential of antimicrobial peptides contributes to antimicrobial efficacy and is predictive of the induction of bacterial resistance” (2007)
